Rows were chosen to be rich in hits. Some 2.6% of all compounds tested hit in one or more screens of this group.
SENP8 block-1 = human SENP8 protease inhibitors, primary screen, biochemical, fluorescence, Nedd8 protein substrate, uHTS | Sentrin-specific protease 8 (Homo sapiens), Q96LD8 | recombinant SENP8 | inhibition, % at 20 µM | 0.64% of 360,000 active; in the data active means inhibition mostly above about 40%, no sharp cut-off; inactive means mostly below about 27%
SENP8 block-2 = SENP8 protease inhibitors, primary screen, biochemical, luminescence; Sentrin-specific protease 8 (Homo sapiens), Q96LD8; 1.2% of 330,000 active; inhibition, % at 10 µM; purified SENP8, Z-RLRGG-aminoluciferin cleavage; in the data active means inhibition above about 50%
SENP6 block = SENP6 protease inhibitors, primary screen, biochemical, luminescence, uHTS; 1.8% of 330,000 active; inhibition, % at 10 µM; Sentrin-specific protease 6 (Homo sapiens), Q9GZR1; Recombinant SENP6 catalytic domain, aminoluciferin luminescence;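 active means inhibition above about 50% at the single tested dose, limit read from the data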;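 further: plate controls were DMSO wells with enzyme for no effect and DMSO wells lacking enzyme for full effect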
SENP1 FRET inh = human SENP1 catalytic domain inhibitors, primary screen, biochemical, FRET, uHTS; Sentrin-specific protease 1 (Homo sapiens), Q9P0U3; recombinant SENP1 catalytic domain, CyPet-SUMO1-YPet FRET cleavage; inhibition, % at 10 µM; 0.21% of 360,000 active;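 active means inhibition at least 30% at 10 µM, raw YFP signal under a set limit, fluorescence ratio 0.5 to 1.5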;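 further: 0% = enzyme with DMSO and 100% = no enzyme wells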
Target sequence (Q9P0U3 419-644 limits assumed): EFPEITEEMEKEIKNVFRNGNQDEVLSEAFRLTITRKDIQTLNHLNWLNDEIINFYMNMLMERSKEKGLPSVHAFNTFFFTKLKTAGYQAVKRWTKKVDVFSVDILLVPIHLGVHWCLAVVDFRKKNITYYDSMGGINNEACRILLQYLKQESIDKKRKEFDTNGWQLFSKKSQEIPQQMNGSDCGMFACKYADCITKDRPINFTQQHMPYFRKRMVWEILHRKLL
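Test system: hSENP1 catalytic domain, recombinant; Amount: 20 pM final SENP1 enzyme; Medium: Tris pH 8 buffer plus EDTA, NaCl, BME, BSA, NP40, catalase; Schedule: 50 min enzyme reaction, room temperature, light-protected; Technique: FRET fluorescence in CFP and YFP emission channels; Controls: no-enzyme wells low, DMSO-plus-enzyme wells high control.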
Platelet DG rel = inhibitors of platelet dense granule secretion, primary screen, cell-based, MLPCN, human platelets | human platelet-rich plasma, SFLLRN dense granule ATP release, luminescence | inhibition, %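 (compounds screened at 7.5 µM in platelet-rich plasma)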 | 0.22% of 300,000 active;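 active means mean replicate score, as percent of positive control, at or above 50; inconclusive means mean below 50 but at least one replicate at or above 50; inactive means mean and every replicate below 50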
SENP7 block = SENP7 protease inhibitors, primary screen, biochemical, luminescence, uHTS; 1.5% of 330,000 active; recombinant SENP7, Z-RLRGG-aminoluciferin luminescence, 40 min; AID 434973, 2010; inhibition, % at 5 µM;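 active means inhibition above about 50% at the single test dose, limit read from the data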;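 further: plate controls were DMSO with enzyme for no effect and no enzyme buffer wells for full effect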
SENP8 conf = SENP8 protease inhibitors, retest, confirmation, biochemical, luminescence, single concentration; Recombinant SENP8, Z-RLRGG-aminoluciferin luminescence, 60 min; shares compounds with SENP7 block; inhibition, % at 12.5 µM; 40% of 6,200 active; AID 488912, 2010;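 active means mean inhibition across replicates above about 50%, limit read from the data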
SENP6 conf = SENP6 protease inhibitors, confirmation, biochemical, luminescence, single concentration; recombinant SENP6, Z-RLRGG-aminoluciferin luminescence; inhibition, % at 12.5 µM; shares compounds with SENP7 block; 58% of 6,200 active
SENP7 conf = SENP7 protease inhibitors, retest, confirmation, biochemical, luminescence, single concentration; shares compounds with SENP7 block; recombinant SENP7, Z-RLRGG-aminoluciferin luminescence, 40 min; inhibition, % at 12.5 µM; 69% of 6,200 active; AID 488917, 2010
Casp3 select = caspase-3 protease inhibitors, confirmation, selectivity assay for SENP inhibitor project, biochemical, single concentration; shares compounds with SENP7 block; purified caspase-3, Z-DEVD-aminoluciferin luminescence, 60 min; inhibition, % at 12.5 µM; 60% of 6,200 active; AID 488918, 2010;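 active means mean inhibition above about 50%, limit read from the data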;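 further: plate controls were enzyme with DMSO for no effect and wells without caspase-3 for full effect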
Target sequence (P42574 28-227 limits assumed): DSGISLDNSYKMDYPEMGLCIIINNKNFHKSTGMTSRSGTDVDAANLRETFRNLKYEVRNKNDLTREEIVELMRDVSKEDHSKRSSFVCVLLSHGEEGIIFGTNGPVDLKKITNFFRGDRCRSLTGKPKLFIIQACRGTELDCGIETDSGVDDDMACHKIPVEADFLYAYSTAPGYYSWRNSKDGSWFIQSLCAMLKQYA
Luc interf = interferes with luciferase luminescence in SENP counter-screen; shares compounds with SENP7 block; Pre-incubated SENP8/Z-RLRGG-aminoluciferin, luciferase luminescence interference; inhibition, % at 12.5 µM; 39% of 6,200 active; AID 488919;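 active means mean inhibition above about 50% when retested at one dose, limit read from the data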;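 further: plate controls were DMSO wells with completed reaction for no effect and substrate without enzyme for full effect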
The depositor's hits bear a star; i = inactive; ? = inconclusive; · = no result given.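 How the source made its calls, unless noted: active means mean inhibition above about 50% in the one-dose retest (limit read from the data); inactive means the rest.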

SMILES	SENP8 block-1	SENP8 block-2	SENP6 block	SENP1 FRET inh	Platelet DG rel	SENP7 block	SENP8 conf	SENP6 conf	SENP7 conf	Casp3 select	Luc interf
O=C(Nc1cccnc1)c1cc(-c2ccc3c(c2)OCO3)on1	-58	19	77*	0	23	96*	26	28	62*	79*	31
O=C1N/C(=C\c2nc3ccccc3s2)c2ccccc21	·	84*	92*	·	1	98*	33	42	34	37	6
Cc1csc(NC(=O)c2cc3c(s2)CCC3)n1	-78	82*	90*	0	23	87*	89*	88*	99*	89*	91*
Cc1cccc(C(=O)O/N=C2\CCCc3ccccc32)c1	4	65*	92*	1	-1	90*	43	88*	98*	78*	64*
O=C(c1ccccc1NS(=O)(=O)c1cccc([N+](=O)[O-])c1)N1CCCC1	13	3	-3	-2	-7	0	·	·	·	·	·
O=C(Nc1nccs1)C(Br)C(Br)c1ccccc1 (stereo not given)	3	79*	84*	4	-7	91*	76*	73*	95*	85*	9
CCOc1cc(C(=O)Nc2cccnc2)cc(OCC)c1OCC	2	5	18	1	4	-4	·	·	·	·	·
N#Cc1ccccc1S(=O)(=O)N1CCNS(=O)(=O)c2ccccc21	1	·	·	-1	·	4	·	·	·	·	·
COc1ccc(NC(=O)C(NS(=O)(=O)c2cccs2)C(C)C)cc1Cl (stereo not given)	0	3	-21	2	10	3	·	·	·	·	·
Cc1cc(NC(=O)c2sc3ccccc3c2O)no1	-370	75*	89*	-126	-1	73*	86*	85*	98*	92*	65*
CCOc1cc(/C=C/C(=O)OCC(=O)NCC2CCCO2)cc(Cl)c1OC (stereo not given)	-84	8	9	1	·	15	·	·	·	·	·
Cc1noc(C)c1C(=O)Nc1nc2ccc(F)cc2s1	-71	99*	0	-11	·	100*	97*	100*	103*	99*	48
COc1cc(/C=C2/SC(=O)NC2=O)ccc1OC(=O)c1ccco1	-15	82*	88*	5	-8	85*	58*	74*	24	61*	22
COc1cc(NC(=O)C2CCN(c3cnccn3)CC2)cc(OC)c1OC	-393	1	9	1	-17	4	·	·	·	·	·
Cc1nn(C(=O)c2ccc3c(c2)OCO3)c(N)c1-c1ccccc1	8	59*	83*	8	11	65*	5	78*	96*	68*	37
N#Cc1ccc(NC(=O)c2cc(-c3cccs3)on2)cc1	-33	2	58*	1	0	8	-24	-18	-12	-11	-8
COc1ccc(S(=O)(=O)NCCC(=O)N2CCCN(C)CC2)cc1	17	-4	6	1	·	1	·	·	·	·	·
C=CCN(CC(O)c1cccc([N+](=O)[O-])c1)C(C)CCc1ccccc1 (stereo not given)	7	5	12	0	0	0	·	·	·	·	·

Screens as filed in PubChem.
